This is a sample that favours compounds with a hit; in the whole collection about 2.8% have one here.
p47phox inh: p47phox (human) inhibition; hit rate 0.53% among 220,000; p47phox/p22phox peptide binding, fluorescence polarization, 2 h; inhibition, % at 24.7 µM;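 note: 0% = p47phox with labelled peptide and 100% = labelled peptide alone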
Wee1 degr inh: human Wee1 degradation inhibition, primary screen. hit rate 1.2% among 220,000. HeLa Luc-Wee1K328M stability, luciferase luminescence; 100% = proteasome inhibitor MG132 effect. reporter increase, % at 5 µM. P30291;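 active = activation above the mean of all tested compounds plus 3 SD, set per screening run, cut at about 8.8% in these data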;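 note: cells exposed to compound for 20 h before luminescence read; 0% = DMSO alone and 100% = MG132 at 30 µM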
Target sequence (P30291 whole entry K328M): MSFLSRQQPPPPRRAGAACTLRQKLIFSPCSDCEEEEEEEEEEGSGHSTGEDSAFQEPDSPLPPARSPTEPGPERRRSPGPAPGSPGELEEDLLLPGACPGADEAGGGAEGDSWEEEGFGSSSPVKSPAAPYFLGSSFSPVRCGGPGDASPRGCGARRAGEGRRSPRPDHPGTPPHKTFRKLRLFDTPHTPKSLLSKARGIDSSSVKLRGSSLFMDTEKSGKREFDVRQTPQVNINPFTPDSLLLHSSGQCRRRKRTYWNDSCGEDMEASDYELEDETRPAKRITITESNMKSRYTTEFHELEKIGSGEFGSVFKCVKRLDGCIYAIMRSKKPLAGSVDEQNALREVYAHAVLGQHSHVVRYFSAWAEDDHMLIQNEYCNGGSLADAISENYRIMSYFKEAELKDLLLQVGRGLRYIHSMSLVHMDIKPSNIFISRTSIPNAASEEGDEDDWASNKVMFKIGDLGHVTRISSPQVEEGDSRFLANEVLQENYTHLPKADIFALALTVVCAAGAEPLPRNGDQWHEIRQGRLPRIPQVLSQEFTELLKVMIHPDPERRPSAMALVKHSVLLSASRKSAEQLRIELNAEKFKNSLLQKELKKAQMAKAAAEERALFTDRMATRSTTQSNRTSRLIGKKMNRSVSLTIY
RBBP9 inh: human RBBP9 hydrolase inhibition; O75884; recombinant RBBP9, FP-Rh probe fluorescence polarization; inhibition, % at 7.94 µM; hit rate 0.2% among 220,000; AID 1515;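 active = inhibition above the campaign mean of all tested compounds plus 3 SD, cut at about 14% in these data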;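 note: plate controls were DMSO wells with RBBP9 for no effect and wells lacking RBBP9 protein for full effect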
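Measured by – fluorescence polarization · Test system – RBBP9 protein · Input – 2.5 µM RBBP9 dispensing solution, before mixing · Measure – percent inhibition from mP, scaled between DMSO and no-protein wells · Benchmarks – DMSO-treated enzyme wells and wells lacking RBBP9 · Times – preincubation 30 min plus labeling 45 min at 25 °C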
eIF4E-4G inh: eIF4E/eIF4G interaction inhibition in translation initiation. P63073+Q04637. TR-FRET eIF4E-eIF4GI(517-606) binding, 2 h. inhibition, % at 21.7 µM. hit rate 0.37% among 220,000. AID 782;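 note: 0% = full FRET control wells and 100% = background wells lacking eIF4GI fragment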
14-3-3 Bad PPI: disrupts binding of bovine 14-3-3 zeta to phospho-Bad peptide; P63103; TR-FRET 14-3-3zeta/Dy647-pBad peptide displacement, 1 h; inhibition, % at 21.7 µM; hit rate 0.71% among 220,000;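 active = inhibition above about 70%, limit read from the data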;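 note: 0% = full 14-3-3 plus peptide FRET controls and 100% = background without 14-3-3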
Numbers without * were called inactive; . = not tested or not shown; [ ] = dose if it differs, or a comment.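 Rule for the calls, unless noted: active = inhibition above about 30% (limit read from the data); inactive = the rest.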

SMILES	p47phox inh	Wee1 degr inh	RBBP9 inh	eIF4E-4G inh	14-3-3 Bad PPI
COc1ccc(CNC(=O)c2csc(Cc3ccc(Cl)cc3)n2)cc1	-16.3	9.5*	-4.0	-9.0	-4.7
Oc1ccc(-c2nc3ncccn3c2Nc2ccc3c(c2)OCO3)cc1	-2.2	-0.8	-2.1	7.9	-6.0
COc1cc(CCC(=O)Nc2cc(Cl)ccc2N2CCN(C)CC2)cc(OC)c1OC	-10.9	9.2*	-2.2	0.9	-6.4
CCOC(=O)c1ccc(N=c2ssnc2Cl)cc1	16.9	3.2	-6.6	38.8*	34.1
COc1cc(OC)c(C2=NOC(C(=O)NCc3cccs3)C2)cc1Cl (stereo unspecified)	-6.5	9.6*	-8.2	-0.6	-6.1
CC1(C)CC(=O)c2sc(NS(=O)(=O)c3ccccc3)nc2C1	-10.9	0.3	-12.4	1.9	1.9
O=C(NC(=S)Nc1ccc(CN2CCOCC2)cc1)c1ccco1	-5.1	10.4*	-6.0	0.5	-1.9
COc1ccc(-n2nnc3c(=O)n(CC(=O)N4CCCC4)cnc32)cc1	-5.0	1.3	-8.4	-5.4	-2.2
COCCCNC1=C(Cl)C(=O)c2ccccc2C1=O	-9.8	-2.4	0.8	3.7	0.6
CCCOc1ccc(NC(=O)CC2Nc3ccccc3NC2=O)cc1 (stereo unspecified)	-4.4	0.5	0.7	-3.6	-9.7
COc1cc(CC(=O)Nc2ccc3c(c2)CCC3)cc(OC)c1OC	-11.5	-1.3	-6.1	59.6*[fluorescence artefact?]	-7.7
Cc1cccc(N2CCN(S(=O)(=O)c3cccc4nonc34)CC2)c1C	-40.3	7.5	-4.7	-3.9	8.9
O=[N+]([O-])c1ccc(-c2cnc(NO)nc2)cc1	-11.2	-2.7	-7.6	-2.6	-2.8
COc1cc(/C=C2\SC(=O)N(c3cccc(Cl)c3)C2=O)cc([N+](=O)[O-])c1O	-8.5	0.8	-0.8	61.3*	92.0*
CCSc1ncc(/C=N/Nc2ccc([N+](=O)[O-])cc2)n1C	-63.0	9.6*	4.2	2.7	22.7
Cc1ccc(C(=O)Nc2c(-c3cccs3)c(=O)c3ccccc3n2C)cc1	-11.6	9.1*	-6.6	-30.3	18.9
COC(=O)C1=NNC2(c3ccc(Cl)cc3)C(=O)N(c3ccccc3)C(=O)C12 (stereo unspecified)	-5.4	1.2	-9.8	6.6	-7.6
Cc1cc(/C=N/Nc2ccc([N+](=O)[O-])cn2)c(C)n1-c1ccc(C(=O)O)cc1	-50.2	3.4	4.2	34.5*	66.1
Cc1ccc(CN2CCN(Cc3ccccc3C(F)(F)F)CC2)cc1	0.4	-2.2	-2.4	-3.0	80.5*
O=C1C(Cc2cccc([N+](=O)[O-])c2)SC(=Nc2ccccc2)N1c1ccccc1 (stereo unspecified)	-24.8	-2.4	0.4	0.2	-4.8
C=CCOC(=O)c1cc(-c2ccc(/C=C3\C(=O)NC(=O)C(C#N)=C3C)o2)ccc1Cl	39.2*	-1.5	-1.2	60.3*[fluorescence artefact?]	92.3*[fluorescence artefact?]
C#CCOCCOCCOCCNc1nc(N2CCN(C(=O)Cn3cc(CCCCN)nn3)CC2)nc(N2CCN(C(=O)[C@H](C)n3cc(CCCN=C(N)N)nn3)CC2)n1	7.5	-3.8	-11.1	-2.2	80.5*
C=C(C)CNC(=S)N/N=C/C1=CCC2CC1C2(C)C (stereo unspecified)	-11.3	-0.9	2.2	4.7	-8.8
Cc1cc2nc(C3CCCN(C(=S)Nc4ccccc4C)C3)[nH]c2cc1C (stereo unspecified)	-10.3	0.1	4.1	10.0	-17.3
O=C(C1=C[C@H](c2csc3ccccc23)C[C@H](OCc2ccc(CO)cc2)O1)N1CCN(Cc2ccc3c(c2)OCO3)CC1	-26.6	3.2	-14.2	-1.5	4.1
SMILES	p47phox inh	Wee1 degr inh	RBBP9 inh	eIF4E-4G inh	14-3-3 Bad PPI
CC1CCc2c(sc3nc(SCC(=O)NCc4ccco4)nc(N)c23)C1 (stereo unspecified)	-10.5	2.6	-8.5	0.1	-11.8
Cc1cc2c(C)nc(N/N=C/c3ccc([N+](=O)[O-])cc3)nc2o1	44.1*	3.1	-5.8	17.7	48.1
Cc1ccc(-n2sc3ccccc3c2=O)cc1	101.2*	2.5	37.2*	45.0*	41.3
C[C@H](CCC(=O)O)[C@H]1CC[C@H]2[C@@H]3[C@@H](O)C[C@@H]4C[C@H](O)CC[C@]4(C)[C@H]3CC[C@]12C	-3.2	9.8*	5.2	1.4	-7.0
S=c1[nH]nc(NCCCN2CCOCC2)s1	77.7*	-0.2	-11.0	42.1*	0.0
Cc1cccc(C(=O)NC(C)C(c2cccs2)N2CCOCC2)c1 (stereo unspecified)	-11.2	-4.4	2.5	96.8*	-5.0
O=C(O)c1cc(-c2ccccc2)n(-c2ccccc2C(=O)O)n1	-15.0	2.0	-8.9	42.1*	11.1
Cc1ccc(S(=O)(=O)N(C)C)cc1-n1c(SCC(=O)Nc2ccc(F)cc2)nc2ccccc2c1=O	-16.5	0.0	-10.5	0.6	-1.3
N=c1sccn1CC(=O)Nc1ccc2c(c1)CCC2	-5.7	1.2	-4.9	6.4	3.1
O=C(N/N=C\c1ccc(F)cc1)c1csnn1	-1.9	.	.	11.3	89.3*
O=C(CN1C(=O)c2ccccc2S1(=O)=O)Nc1ccc(S(=O)(=O)N2CCCCC2)cc1	-8.7	9.1*	-0.8	-2.0	-1.4
CCN1CCN(C(c2cccs2)C(C)NS(=O)(=O)c2ccccc2)CC1 (stereo unspecified)	-4.5	11.2*	-9.7	-2.8	-8.4
COc1ccc(Cl)cc1C(=O)NNC(=O)CN1C(=O)C2CC=CCC2C1=O (stereo unspecified)	-0.5	-2.9	-10.9	-3.5	-13.4
COc1ccc(S(=O)(=O)N2CCN(Cc3ccccc3)CC2)cc1	-10.6	-1.0	4.6	-5.5	0.1
Cc1ccc(C)c(OCC(=O)N/N=C/c2ccsc2)c1	-10.3	-2.4	2.4	0.1	-1.4
CCOc1ccc(C(Nc2cccnc2)c2cc(Cl)c3cccnc3c2O)cc1 (stereo unspecified)	39.7*	-3.0	-2.4	28.2	21.1
NC(=O)c1c(NC(=O)CSc2nnc(-c3ccco3)n2-c2ccccc2)sc2c1CCC2	-31.1	0.6	-0.1	31.5*[fluorescence artefact?]	5.9
CC(=O)NC(c1ccc([N+](=O)[O-])cc1)c1c(O)ccc2ccccc12 (stereo unspecified)	-4.4	2.4	-3.8	-1.0	-8.7
CC(=O)c1ccc2c(c1)C1C=CCC1C(C(=O)O)N2 (stereo unspecified)	5.6	0.9	10.8	30.6*	65.3
N#CCCn1cc(C(=O)N2CCOCC2)c(-c2ccc3c(c2)OCCO3)n1	-1.9	-0.1	-0.9	-2.5	-3.0
CCN1CCN(c2cc(N3CCc4ccccc4C3)c(F)cc2[N+](=O)[O-])CC1	2.3	-1.0	-0.5	1.7	-10.4
COc1cc(/C=N/Nc2ccccc2[N+](=O)[O-])cc(OC)c1O	3.1	3.3	11.1	2.4	-9.9
CC(C)(C)SCCNC(=O)/C=C/c1cccc([N+](=O)[O-])c1	-27.9	1.5	-3.3	14.9	-6.0
O=C(Nc1ccccc1C(=O)Nc1nncs1)c1ccccc1	-12.0	-0.7	-9.3	-2.2	-0.7
CCC(C)(C#CCN1CCCCC1)OC(C)=O (stereo unspecified)	-14.4	1.3	3.4	7.6	-8.0
COC(=O)Cn1c(=NC(=O)c2sc3ccccc3c2Cl)sc2cc(S(N)(=O)=O)ccc21	-3.6	3.0	-12.8	7.0	86.1*[fluorescence artefact?]
Cc1nc(-c2cn[nH]c2-c2ccc(O)cc2O)cs1	-12.9	9.0*	-11.4	3.7	9.0
